Laboratory results: ChEMBL document CHEMBL2069286, “Discovery and biological evaluation of novel 4-amino-2-phenylpyrimidine derivatives as potent and orally active GPR119 agonists” (Bioorg Med Chem, 2012)
Active and inactive are the calls of the source. The calls are words filed in the database; no cut-off is given here.

What was measured:
[1] = biological target: T1, Glucose-dependent insulinotropic receptor (Homo sapiens) (UniProt Q8TDV5); test: Intrinsic activity at human GPR119 expressed in HEK293 cells assessed as stimulation of cAMP level at 10 uM incubated for 6 hrs by luciferase activity based luminometry relative to 10 uM 2-(2-(4-bromophenyl)-6-methylpyrimidin-4-ylamino)ethanol; format: functional, cell-based
T1 sequence (whole entry): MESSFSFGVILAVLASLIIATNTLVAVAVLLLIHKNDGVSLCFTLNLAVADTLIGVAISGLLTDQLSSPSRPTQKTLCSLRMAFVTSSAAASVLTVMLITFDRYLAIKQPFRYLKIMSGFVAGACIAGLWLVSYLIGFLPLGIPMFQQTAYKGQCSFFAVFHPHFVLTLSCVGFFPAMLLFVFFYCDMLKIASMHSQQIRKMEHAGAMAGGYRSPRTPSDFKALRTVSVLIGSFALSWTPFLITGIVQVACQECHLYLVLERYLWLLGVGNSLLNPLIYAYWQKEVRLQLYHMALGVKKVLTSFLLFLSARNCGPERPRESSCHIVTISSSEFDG
How it was run: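 Same HEK293 hGPR119/pCRE-luciferase system with 6 h exposure, lysis in 0.2% Triton X-100/PBS and luciferase read, triplicate wells. Test compound at 10 μM; response expressed as % of the luciferase signal given by the reference agonist at 10 μM.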

[2] = biological target: T2, Cytochrome P450 1A2 (Homo sapiens, UniProt P05177); test: Inhibition of CYP1A2; format: ADME
T2 sequence (P05177 whole entry): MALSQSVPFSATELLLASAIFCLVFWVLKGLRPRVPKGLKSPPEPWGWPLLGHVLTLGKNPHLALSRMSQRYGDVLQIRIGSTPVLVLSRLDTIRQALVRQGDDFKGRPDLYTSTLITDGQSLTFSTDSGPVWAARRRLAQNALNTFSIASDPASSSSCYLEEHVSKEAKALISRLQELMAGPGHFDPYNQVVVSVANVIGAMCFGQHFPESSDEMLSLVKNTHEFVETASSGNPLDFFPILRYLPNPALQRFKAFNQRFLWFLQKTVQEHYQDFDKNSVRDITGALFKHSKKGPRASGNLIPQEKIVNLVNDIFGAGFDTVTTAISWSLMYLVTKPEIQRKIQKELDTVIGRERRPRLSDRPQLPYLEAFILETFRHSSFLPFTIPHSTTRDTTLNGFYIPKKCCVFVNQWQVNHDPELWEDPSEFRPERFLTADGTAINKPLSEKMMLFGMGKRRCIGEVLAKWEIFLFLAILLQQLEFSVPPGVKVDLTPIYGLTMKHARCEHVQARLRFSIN

[3] = biological target: T1, Glucose-dependent insulinotropic receptor (Homo sapiens); test: Agonist activity at human GPR119 expressed in HEK293 cells assessed as stimulation of cAMP level incubated for 6 hrs by luciferase activity based luminometry; format: functional, cell-based
How it was run: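 HEK293 cells stably expressing human GPR119 plus pCRE-luciferase reporter; 2.5×10^4 cells/well, overnight at 37 °C in 5% CO₂, then compound (DMSO) at 0.01–10 μM for 6 h. Lysis in 0.2% Triton X-100/PBS pH 7.4, luminometer read of luciferase. Triplicates per concentration. EC = concentration matching the response of reference agonist at 10 μM.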

[4] = test system: Mus musculus; test: Antihyperglycemic activity in ICR mouse assessed as reduction in glucose levels at 3 mg/kg, po dosed post overnight fasting by oral glucose tolerance test; format: functional; set-up: scale not given: the % may be the effect or the level left
How it was run: (§1)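 Eight-week-old male ICR mice, fasted overnight, dosed orally with compound in 0.5% methylcellulose or vehicle alone. Oral glucose 2 g/kg given 10 min later. Tail-vein blood taken 30 min after glucose, and glucose measured by Glucose CII test.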

[5] = test system: Mus musculus; test: Antihyperglycemic activity in ICR mouse assessed as reduction in glucose levels at 1 mg/kg, po dosed post overnight fasting by oral glucose tolerance test; format: functional; set-up: scale not given: the % may be the effect or the level left; how it was run: as §1
[6] = Stability in human liver microsomes; format: ADME, Microsome; conditions: read-out: Stability
[7] = Half life in monkey at 1 mg/kg, iv; format: ADME, organism-based, Macaca mulatta; set-up: dose 1 mg/kg, route intravenous; conditions: rhesus monkey, in vivo
[8] = Tmax in mouse at 3 mg/kg, po; format: ADME, organism-based; set-up: dose 3 mg/kg, route oral; conditions: in vivo
[9] = Half life in mouse at 1 mg/kg, iv; format: ADME, organism-based; set-up: dose 1 mg/kg, route intravenous; conditions: in vivo
[10] = Total clearance in mouse at 1 mg/kg, iv; format: ADME, organism-based; set-up: dose 1 mg/kg, route intravenous; conditions: in vivo
[11] = Volume of distribution at steady state in monkey at 1 mg/kg, iv; format: ADME, organism-based, Macaca mulatta; set-up: dose 1 mg/kg, route intravenous; conditions: rhesus monkey, in vivo, read-out: Vdss
[12] = Volume of distribution at steady state in mouse at 1 mg/kg, iv; format: ADME, organism-based; set-up: dose 1 mg/kg, route intravenous; conditions: in vivo, read-out: Vdss
[13] = test system: Mus musculus; test: Antidiabetic activity in kk/Ay mouse assessed as improvement in pancreatic insulin level at 3 mg/kg, po once daily for week
[14] = Oral bioavailability in mouse at 3 mg/kg; format: ADME, organism-based; conditions: in vivo
[15] = Tmax in monkey at 3 mg/kg, po; format: ADME, organism-based, Macaca mulatta; set-up: dose 3 mg/kg, route oral; conditions: rhesus monkey, in vivo
[16] = test system: Mus musculus; test: Antidiabetic activity in kk/Ay mouse assessed as reduction in plasma triglyceride level at 3 mg/kg, po once daily for week by Triglyceride E-test; format: functional, organism-based; set-up: dose 3 mg/kg
How it was run: (§2)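 Eight-week-old male kk/Ay mice, n = 8 per group, dosed orally once daily for one week at 3 mg/kg, with 0.5% methylcellulose vehicle group. Fed-state tail-vein blood for glucose (Glucose CII), insulin and triglyceride (Triglyceride E-test). Pancreas weighed, homogenized, extracted with acid-ethanol, spun 10 min at 3000 g, supernatant insulin assayed. Mean ± SE; Dunnett's test.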

[17] = Oral bioavailability in monkey at 3 mg/kg; format: ADME, organism-based, Macaca mulatta; conditions: rhesus monkey, in vivo
[18] = test system: Mus musculus; test: Antidiabetic activity in kk/Ay mouse assessed as reduction in blood glucose at 3 mg/kg, po once daily for week by Glucose cII test; format: functional, organism-based; set-up: dose 3 mg/kg; how it was run: as §2
[19] = test system: Mus musculus; test: Antidiabetic activity in kk/Ay mouse assessed as reduction in plasma insulin at 3 mg/kg, po once daily for week; format: functional, organism-based; set-up: dose 3 mg/kg; how it was run: as §2
[20] = Total clearance in monkey at 1 mg/kg, iv; format: ADME, organism-based, Macaca mulatta; set-up: dose 1 mg/kg, route intravenous; conditions: rhesus monkey, in vivo
[21] = test system: Mus musculus; test: Antihyperglycemic activity in ICR mouse assessed as reduction in glucose levels at 10 mg/kg, po dosed post overnight fasting by oral glucose tolerance test; format: functional; set-up: scale not given: the % may be the effect or the level left

Cc1cc(NC[C@@H](O)CO)nc(-c2ccc(Br)c(F)c2)n1
Intrinsic activity [1]: 346% | IC50 [2]: 1700 nM | EC [3]: 1.2 µM

Cc1cc(NCCc2cc[nH]c(=O)c2)nc(-c2ccc(Br)c(F)c2)n1
Activity [4]: 10% | Intrinsic activity [1]: 617% | EC [3]: 0.021 µM

CCc1cc(NC[C@@H](O)CO)nc(-c2cc(F)c(Br)cc2F)n1
Activity [5]: 19% | Intrinsic activity [1]: 391% | IC50 [2]: 25000 nM | EC [3]: 0.22 µM

Cc1cc(NCCc2ccc[n+]([O-])c2)nc(-c2ccc(Cl)cc2)n1
Intrinsic activity [1]: 376% | EC [3]: 0.7 µM

Cc1cc(NCCc2ccc[n+]([O-])c2)nc(-c2cc(F)c(Br)cc2F)n1
Activity [4]: 23% | Intrinsic activity [1]: 588% | IC50 [2]: 7200 nM | EC [3]: 0.11 µM

Cc1cc(NCCc2ccc[n+]([O-])c2)nc(-c2ccc(Br)cc2F)n1
Activity [4]: 19% | Intrinsic activity [1]: 268% | EC [3]: 1.5 µM

Cc1cc(NCCc2cc[nH]c(=O)c2)nc(-c2cc(F)c(Cl)cc2F)n1
Activity [4]: 21% | Intrinsic activity [1]: 722% | EC [3]: 0.0069 µM

Cc1cc(NCCc2ccc[n+]([O-])c2)nc(-c2cc(F)c(Cl)cc2F)n1
Activity [4]: 27% | Intrinsic activity [1]: 536% | IC50 [2]: 3700 nM | EC [3]: 0.21 µM

CCc1cc(NC[C@@H](O)CO)nc(-c2cc(F)c(Cl)cc2F)n1
CLint scaled [6]: < 20 mL/min/kg | half-life [7]: 276 min | Activity [5]: 25% | Tmax [8]: 6 min | Intrinsic activity [1]: 497% | half-life [9]: 132 min | IC50 [2]: 35000 nM | clearance [10]: 35.9 mL/min/kg | Vd [11]: 4.7 L/kg | EC [3]: 0.28 µM | Vd [12]: 6.9 L/kg | Activity [13]: Active | bioavailability [14]: 86% | Tmax [15]: 2.2 h | Activity [16]: Active | bioavailability [17]: 51% | Activity [18]: Active | Activity [19]: Active | clearance [20]: 12 mL/min/kg

CCc1cc(NCCc2cc[nH]c(=O)c2)nc(-c2cc(F)c(Cl)cc2F)n1
Activity [4]: 25% | Intrinsic activity [1]: 578% | EC [3]: 0.013 µM

Cc1cc(NCCc2ccc[n+]([O-])c2)nc(-c2ccc(Cl)c(Cl)c2)n1
Activity [4]: 15% | Intrinsic activity [1]: 430% | EC [3]: 0.72 µM

Cc1cc(NCCc2ccc[n+]([O-])c2)nc(-c2ccc(Cl)c(F)c2)n1
Activity [4]: 25% | Intrinsic activity [1]: 450% | EC [3]: 0.33 µM

Cc1cc(NCCc2ccc[n+]([O-])c2)nc(-c2ccc(Br)cc2)n1
Activity [4]: inactive | Intrinsic activity [1]: 325% | Activity [21]: 38% | EC [3]: 1.2 µM

CCc1ccc(CCOc2ccc(CC3SC(=O)NC3=O)cc2)nc1 (configuration not stated)
Activity [16]: Active | Activity [18]: Active | Activity [19]: Active

Cc1cc(NC[C@H](O)CO)nc(-c2ccc(Br)c(F)c2)n1
Intrinsic activity [1]: 257% | EC [3]: 2.3 µM

Cc1cc(NCCc2ccc[n+]([O-])c2)nc(-c2cc(F)c(Br)c(F)c2)n1
Activity [4]: 15% | Intrinsic activity [1]: 493% | EC [3]: 0.34 µM

Cc1cc(NCCc2ccc[n+]([O-])c2)nc(-c2ccc(Br)c(F)c2)n1
Activity [4]: 30% | Intrinsic activity [1]: 573% | EC [3]: 0.22 µM

CCc1cc(NC[C@@H](O)CO)nc(-c2ccc(Br)c(F)c2)n1
CLint scaled [6]: 168 mL/min/kg | Activity [5]: 23% | Intrinsic activity [1]: 284% | IC50 [2]: 1500 nM | EC [3]: 0.19 µM

Cc1cc(NCCc2cc[nH]c(=O)c2)nc(-c2cc(F)c(Br)cc2F)n1
Activity [4]: 23% | Intrinsic activity [1]: 1080% | EC [3]: 0.017 µM

Cc1cc(NCCc2ccc[n+]([O-])c2)nc(-c2ccccc2)n1
Intrinsic activity [1]: inactive

CCc1cc(NC[C@H](O)CO)nc(-c2ccc(Br)c(F)c2)n1
Activity [5]: 16% | Intrinsic activity [1]: 283% | IC50 [2]: 1600 nM | EC [3]: 0.59 µM

CCc1cc(NC[C@@H](O)CO)nc(-c2ccc(Cl)c(F)c2)n1
CLint scaled [6]: 236 mL/min/kg | Activity [5]: 24% | Intrinsic activity [1]: 266% | IC50 [2]: 2100 nM | EC [3]: 0.39 µM
